These results are taken from ChEMBL document CHEMBL1250457, “Elucidation of the topography of the thapsigargin binding site in the sarco-endoplasmic calcium ATPase” (Bioorg Med Chem, 2010).

In the assay the target is Sarcoplasmic/endoplasmic reticulum calcium ATPase 1 (Oryctolagus cuniculus, UniProt P04191). Put plainly: Inhibition of rabbit sarcoplasmic reticulum calcium ATPase by ATP regeneration assay. The method in brief: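 SERCA1a purified from rabbit skeletal muscle SR vesicles with low deoxycholate. Enzyme (1 mg/mL) pre-equilibrated 2.5–6 min with cumulatively added inhibitor (DMSO) in 1 mM EGTA, 1 mM Mg2+, 10 mM Tes pH 7.5, 100 mM KCl. Then diluted to 4 nM at 20 °C into NADH-coupled PK/LDH medium: 0.1 mM Ca2+, 1 mM Mg2+, 5 mM MgATP, 1 mM PEP, 0.15 mM NADH. Rate of A340 decrease.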
Chain of Sarcoplasmic/endoplasmic reticulum calcium ATPase 1 (P04191 whole entry): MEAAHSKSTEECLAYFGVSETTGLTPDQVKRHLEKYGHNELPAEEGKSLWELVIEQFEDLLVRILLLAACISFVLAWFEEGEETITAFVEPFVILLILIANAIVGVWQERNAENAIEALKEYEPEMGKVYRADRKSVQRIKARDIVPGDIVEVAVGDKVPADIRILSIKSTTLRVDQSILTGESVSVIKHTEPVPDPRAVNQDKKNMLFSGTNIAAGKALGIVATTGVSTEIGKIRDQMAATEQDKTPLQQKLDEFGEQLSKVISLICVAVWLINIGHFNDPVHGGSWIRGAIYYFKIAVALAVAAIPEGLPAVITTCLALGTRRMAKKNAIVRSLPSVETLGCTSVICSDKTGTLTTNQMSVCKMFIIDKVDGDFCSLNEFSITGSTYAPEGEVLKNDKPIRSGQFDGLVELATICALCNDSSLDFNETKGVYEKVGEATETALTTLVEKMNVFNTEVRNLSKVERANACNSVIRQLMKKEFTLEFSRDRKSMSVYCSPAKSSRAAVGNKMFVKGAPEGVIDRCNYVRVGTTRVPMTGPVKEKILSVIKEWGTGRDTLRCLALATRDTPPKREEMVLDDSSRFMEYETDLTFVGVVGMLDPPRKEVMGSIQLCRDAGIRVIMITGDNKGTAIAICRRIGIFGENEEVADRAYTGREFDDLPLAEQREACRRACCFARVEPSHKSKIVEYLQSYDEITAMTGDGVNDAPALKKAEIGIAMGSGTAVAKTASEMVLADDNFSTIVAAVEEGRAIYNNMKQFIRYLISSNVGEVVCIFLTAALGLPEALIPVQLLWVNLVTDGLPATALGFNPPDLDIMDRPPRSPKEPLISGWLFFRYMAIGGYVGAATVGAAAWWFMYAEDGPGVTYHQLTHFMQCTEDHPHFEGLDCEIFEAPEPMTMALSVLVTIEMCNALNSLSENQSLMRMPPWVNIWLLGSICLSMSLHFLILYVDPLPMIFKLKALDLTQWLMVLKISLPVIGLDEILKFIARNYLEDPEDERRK
As a reminder, the IC50 is the concentration that gives 50% inhibition. For the compound `C/C=C(/C)C(=O)O[C@H]1C(C)=C2[C@H]([C@@H]1OC(=O)CCCCCCC)[C@@](C)(O)C[C@H](OC(=O)CCC)[C@@]1(O)[C@H]2OC(=O)[C@@]1(C)O`, the IC50 was 20 nM.

For the compound `C/C=C(/C)C(=O)O[C@H]1C(C)=C2[C@H]([C@@H]1OC(=O)CCCCCCC)[C@@](C)(O)C[C@H](OC(=O)CCCCCCC)[C@@]1(O)[C@H]2OC(=O)[C@@]1(C)O`, the IC50 amounted to 20 nM.

For `C/C=C(/C)C(=O)O[C@H]1C(C)=C2[C@H]([C@@H]1OC(=O)CCCCCCC)[C@@](C)(OC(=O)CCC)C[C@H](OC(=O)CCC)[C@@]1(O)[C@H]2OC(=O)[C@@]1(C)O`, the IC50 came to 2.5 nM.

Take `C/C=C(/C)C(=O)O[C@H]1C(C)=C2[C@H]([C@@H]1OC(=O)CCCCCCC)[C@@](C)(OC(=O)CCCCCCC)C[C@H](OC(=O)CCC)[C@@]1(O)[C@H]2OC(=O)[C@@]1(C)O`: the IC50 was 16 nM.

For `C/C=C(/C)C(=O)O[C@H]1C(C)=C2[C@H]([C@@H]1OC(=O)CCCCCCC)[C@@](C)(OC(=O)c1ccccc1)C[C@H](OC(=O)CCC)[C@@]1(O)[C@H]2OC(=O)[C@@]1(C)O`, the IC50 was 15.6 nM.

On to `C/C=C(/C)C(=O)O[C@H]1C(C)=C2[C@H]([C@@H]1OC(=O)CCCCCCC)[C@@](C)(OC(=O)c1ccc(-c3ccccc3)cc1)C[C@H](OC(=O)CCC)[C@@]1(O)[C@H]2OC(=O)[C@@]1(C)O`, for which the IC50 is over 70 nM.

Turning to `C/C=C(/C)C(=O)O[C@H]1C(C)=C2[C@H]([C@@H]1OC(=O)CCCCCCC)[C@@](C)(OC(=O)Cc1ccc(-c3ccccc3)cc1)C[C@H](OC(=O)CCC)[C@@]1(O)[C@H]2OC(=O)[C@@]1(C)O`, the IC50 was found to be 27 nM.

In the case of `C/C=C(/C)C(=O)O[C@H]1C(C)=C2[C@H]([C@@H]1OC(=O)c1ccccc1)[C@@](C)(OC(C)=O)C[C@H](OC(=O)CCC)[C@@]1(O)[C@H]2OC(=O)[C@@]1(C)O`, the IC50 came out at 1.6 nM.

As for `C/C=C(/C)C(=O)O[C@H]1C(C)=C2[C@H]([C@@H]1OC(=O)CCCCCCC)[C@@](C)(OC(=O)CCC)C[C@@H]1OC(C)(C)O[C@]3(C)C(=O)O[C@@H]2[C@]13OC(=O)CCC`, the IC50 is over 70 nM.

Turning to `C/C=C(/C)C(=O)O[C@H]1C(C)=C2[C@H]([C@@H]1OC(=O)CCCCCCC)[C@@](C)(OC(=O)CCC)C[C@@H]1OC(C)(C)O[C@]3(C)C(=O)O[C@@H]2[C@]13O`, the IC50 is 19 nM.

For `C/C=C(/C)C(=O)O[C@H]1C(C)=C2[C@H]([C@@H]1OC(=O)CCCCCCC)[C@@](C)(OC(=O)CCC)C[C@H](OC(=O)CCC)[C@@]1(O)[C@H]2OC(=O)[C@@]1(C)OC(=O)CCC`, the IC50 came to 11.1 nM.

As to `CCCCCCCC(=O)O[C@H]1[C@H]2C(=C(C)[C@@H]1O)[C@@H]1OC(=O)[C@@](C)(O)[C@@]1(O)[C@@H](OC(=O)CCC)C[C@]2(C)OC(C)=O`, the IC50 is over 70 nM.

For the compound `CCCCCCCC(=O)O[C@H]1[C@H]2C(=C(C)[C@@H]1OC(=O)c1ccccc1)[C@@H]1OC(=O)[C@@](C)(O)[C@@]1(O)[C@@H](OC(=O)CCC)C[C@]2(C)OC(C)=O`, the IC50 came to 0.8 nM.

Regarding `CCCCCCCC(=O)O[C@H]1[C@H]2C(=C(C)[C@@H]1OC(=O)c1cccc(C)c1)[C@@H]1OC(=O)[C@@](C)(O)[C@@]1(O)[C@@H](OC(=O)CCC)C[C@]2(C)OC(C)=O`, the IC50 is 9 nM.

`CCCCCCCC(=O)O[C@H]1[C@H]2C(=C(C)[C@@H]1OC(=O)Cc1ccc(-c3ccccc3)cc1)[C@@H]1OC(=O)[C@@](C)(O)[C@@]1(O)[C@@H](OC(=O)CCC)C[C@]2(C)OC(C)=O`: the IC50 amounted to 18 nM.

Turning to `CCCCCCCC(=O)O[C@H]1[C@H]2C(=C(C)[C@@H]1OC(=O)c1ccccc1-c1ccccc1)[C@@H]1OC(=O)[C@@](C)(O)[C@@]1(O)[C@@H](OC(=O)CCC)C[C@]2(C)OC(C)=O`, the IC50 amounted to 3 nM.

On to `CCCCCCCC(=O)O[C@H]1[C@H]2C(=C(C)[C@@H]1OC(=O)c1ccc(C)cc1)[C@@H]1OC(=O)[C@@](C)(O)[C@@]1(O)[C@@H](OC(=O)CCC)C[C@]2(C)OC(C)=O`, for which the IC50 came out at 44 nM.

Consider `CCCCCCCC(=O)O[C@H]1[C@H]2C(=C(C)[C@@H]1OC(=O)c1ccc(-c3ccccc3)cc1)[C@@H]1OC(=O)[C@@](C)(O)[C@@]1(O)[C@@H](OC(=O)CCC)C[C@]2(C)OC(C)=O`, for which the IC50 is over 70 nM.

Take `C/C=C(/C)C(=O)O[C@H]1C(C)=C2[C@H]([C@@H]1OC(=O)CCCCCCC)[C@@](C)(OC(C)=O)C[C@H](O)[C@@]1(O)[C@H]2OC(=O)[C@@]1(C)O` [DEBUTANOYLTHAPSIGARGIN]: the IC50 came to 10 nM.

`C/C=C(/C)C(=O)O[C@H]1C(C)=C2[C@H]([C@@H]1OC(=O)CCCCCCC)[C@@](C)(OC(C)=O)C[C@H](OC(=O)CCC)[C@@]1(O)[C@H]2OC(=O)[C@@]1(C)O` [THAPSIGARGIN]: the IC50 was determined as 0.2 nM.
